# According to PubChem BioAssay AID652011 (Sanford-Burnham Center for Chemical Genomics, 2013):
# Where “and” joins values, the source holds several entries; their conditions need not be identical. Equal values may be shown once.
# Biological target: Hypoxia-inducible factor 1-alpha (Homo sapiens) (UniProt Q16665)
# Test: HIF-1a and HIF-2a reporter inhibitors, SAR follow-up, cell-based, luminescence, MIAPaCa-2, 786-0, panel (AID 652011)
# Settings: MIAPaCa-2/PANC HIF reporter, luciferase luminescence, desferoxamine, overnight, HIF1a, run 2; at 99 µM (top of the series)
# Method in brief: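 Probe or stimulus: desferoxamine stimulus / Schedule: overnight compound incubation at 37 °C, 10 min reagent / Dosing: compounds from 10 mM and 0.3125 mM stocks, 1% DMSO final / Signal: luciferase luminescence with One-Glo reagent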
# Chain of Hypoxia-inducible factor 1-alpha (Homo sapiens) (Q16665 whole entry, looked up): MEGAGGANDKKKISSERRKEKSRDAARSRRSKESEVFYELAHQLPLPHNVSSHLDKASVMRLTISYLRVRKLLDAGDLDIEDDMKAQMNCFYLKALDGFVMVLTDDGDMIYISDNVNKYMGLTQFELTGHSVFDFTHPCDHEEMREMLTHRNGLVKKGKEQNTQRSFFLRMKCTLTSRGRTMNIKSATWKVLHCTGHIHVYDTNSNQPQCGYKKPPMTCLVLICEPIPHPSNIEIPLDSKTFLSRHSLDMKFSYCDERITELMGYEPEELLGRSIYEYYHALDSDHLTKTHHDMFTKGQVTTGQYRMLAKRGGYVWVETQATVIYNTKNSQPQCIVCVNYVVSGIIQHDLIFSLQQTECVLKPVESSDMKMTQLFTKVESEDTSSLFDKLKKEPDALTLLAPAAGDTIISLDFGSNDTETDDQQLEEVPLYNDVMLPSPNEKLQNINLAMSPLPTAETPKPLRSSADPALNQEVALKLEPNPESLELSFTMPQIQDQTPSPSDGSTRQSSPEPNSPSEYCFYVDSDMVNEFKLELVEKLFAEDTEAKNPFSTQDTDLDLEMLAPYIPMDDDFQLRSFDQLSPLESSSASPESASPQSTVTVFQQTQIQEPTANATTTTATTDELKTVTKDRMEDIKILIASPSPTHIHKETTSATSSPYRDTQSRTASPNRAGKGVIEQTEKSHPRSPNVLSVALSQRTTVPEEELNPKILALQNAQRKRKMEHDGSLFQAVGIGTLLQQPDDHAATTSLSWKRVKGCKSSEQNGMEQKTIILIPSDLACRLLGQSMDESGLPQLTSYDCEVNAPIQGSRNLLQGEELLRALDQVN
row,Compound,inhibition
1,CCNC(=O)CCc1nc(-c2cccc(F)c2)no1,-31.8%
2,CCc1ccc(-c2noc(CCC(=O)NC3CC3)n2)cc1,-49.4%
3,CNC(=O)CCc1nc(-c2ccccc2)no1,-20.8% and 17.9%
4,CC(C)(C)c1ccc(-c2noc(CCC(=O)NC3CCC3)n2)cc1,54.4%
5,CCOc1ccc(-c2noc(CCC(=O)NC)n2)cc1,-24%
6,CCC(C)NC(=O)CCc1nc(-c2ccccc2)no1 (stereo not given),-19.7%
7,CC(C)(C)c1ccc(-c2noc(CCC(=O)NCC3CCCO3)n2)cc1 (stereo not given),8.05%
8,CCC(C)NC(=O)CCc1nc(-c2ccc(C(C)(C)C)cc2)no1 (stereo not given),-28.9%
9,CNC(=O)CCc1nc(-c2ccc(C(C)(C)C)cc2)no1,18.4%
10,CNC(=O)CCc1nc(-c2ccc(C(C)C)cc2)no1,-35.5%
11,CC(C)(C)c1ccc(-c2noc(CCC(=O)N3CCCCC3)n2)cc1,103%
12,CCNC(=O)CCc1nc(-c2ccc(CC)cc2)no1,-31.3%
13,CCc1ccc(-c2noc(CCC(=O)NC)n2)cc1,-34.1%
14,CC(C)(C)c1ccc(-c2noc(CCC(=O)Nc3cccnc3)n2)cc1,85.6%
15,CCNC(=O)CCc1nc(-c2ccccc2)no1,-23.4%
16,CCC(C)NC(=O)CCc1nc(-c2ccc(C(C)C)cc2)no1 (stereo not given),-0.644%
17,CCNC(=O)CCc1nc(-c2cccc(C)c2)no1,-31.6%
18,CCc1ccc(-c2noc(CCC(=O)NC(C)(C)C)n2)cc1,-0.564%
19,CCNC(=O)CCc1nc(-c2ccccc2Cl)no1,-3.81%
20,CCNC(=O)CCc1nc(-c2ccc(C(C)C)cc2)no1,-15.6%
21,CCN(CC)C(=O)CCc1nc(-c2ccc(C(C)(C)C)cc2)no1,27.4% and 77.3%
22,CC(C)CNC(=O)CCc1nc(-c2ccc(C(C)(C)C)cc2)no1,2.19%
23,CCCCc1ccc(-c2noc(CCC(=O)NC(C)(C)C)n2)cc1,93%
24,CCNC(=O)CCc1nc(-c2ccccc2C)no1,-28.2%
25,CNC(=O)CCc1nc(-c2ccc(OC)cc2)no1,-31.5%
26,COC(=O)CCc1nc(-c2ccc(C(C)(C)C)cc2)no1,93.8%
27,CC(C)(C)c1ccc(-c2noc(CCC(=O)N3CCOCC3)n2)cc1,-1.55%
28,COc1cccc(NC(=O)CCc2nc(-c3ccc(C(C)(C)C)cc3)no2)c1,81.2%
29,CC(C)NC(=O)CCc1nc(-c2ccc(C(C)(C)C)cc2)no1,26.5%
30,CC(C)(C)c1ccc(-c2noc(CCC(=O)NC3CCCC3)n2)cc1,81.4%
